In one data set the test system is Human FAAH. The following applies: read-out: Human FAAH IC50; literature values ref 27; cited from earlier work.
Data set [1] in a line: Pharmacokinetics after oral administration in rats. The following applies: rat, 100 mg/kg oral. It is filed as in vivo. In outline: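 Male Sprague-Dawley rats, 8 weeks old, 250–300 g, n=4/group. Test compound given once at 100 mg/kg in 100% NEOBEE 1053 by oral gavage. Each sample added to 100 μL water with 0.1% EDTA, vortexed, stored at −80 °C, then processed and quantified by a previously reported method.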

In data set [2] the test system is LPS-induced inflammatory pain. Kind of data set: LPS-induced inflammatory pain model. Format: in vivo. The settings on record: rat, 100 mg/kg oral, LPS intraplantar, 6-h time-course, n=4/group.
A further data set deals with CB1 receptor. The following applies: cited from earlier work.
A further data set concerns the target T1, recombinant human sEH (Homo sapiens, UniProt P34913).
T1 sequence (P34913 1-555): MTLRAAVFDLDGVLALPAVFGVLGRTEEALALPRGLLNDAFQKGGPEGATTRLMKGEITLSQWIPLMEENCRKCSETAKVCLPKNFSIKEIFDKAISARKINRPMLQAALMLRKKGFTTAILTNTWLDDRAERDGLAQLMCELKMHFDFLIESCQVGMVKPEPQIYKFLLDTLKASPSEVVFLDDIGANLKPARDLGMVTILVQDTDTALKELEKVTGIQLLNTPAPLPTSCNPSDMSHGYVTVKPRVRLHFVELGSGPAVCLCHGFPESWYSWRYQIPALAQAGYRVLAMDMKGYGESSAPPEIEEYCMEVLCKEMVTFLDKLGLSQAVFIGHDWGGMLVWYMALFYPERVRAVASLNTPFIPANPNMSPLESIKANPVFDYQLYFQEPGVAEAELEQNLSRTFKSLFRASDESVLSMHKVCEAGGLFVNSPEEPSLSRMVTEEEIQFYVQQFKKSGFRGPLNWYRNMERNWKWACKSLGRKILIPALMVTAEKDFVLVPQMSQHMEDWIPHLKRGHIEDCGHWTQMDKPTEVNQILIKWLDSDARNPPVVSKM
Kind of data set: sEH inhibition assay. Format: biochemical. In outline: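 Fluorescence assay on recombinant human sEH, test compound in serial dilution. Substrate MNPC at 5 μM final is hydrolysed to fluorescent 6-methoxynaphthaldehyde, read at λex 330 nm and λem 465 nm. IC50 determined in triplicate and the mean reported. Reference inhibitor t-TUCB run in parallel to validate the assay.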

Each structure is given as a SMILES string. Entries after “also recorded” stand apart in the source; their conditions may differ.

Data on 9 compounds can be found in publication PMC7888481 (Journal of natural products, 2020).

As for `CCCCCCCCCCCCCCCC(=O)NCc1ccccc1` [Compound 1, N-benzylpalmitamide], the IC50 in the data set with Human FAAH is greater than 100 µM.

Take `CCCCCCCCCCCCCCCCCC(=O)NCc1ccccc1` [Compound 2, N-Benzyloctadecanamide]: in the data set on Human FAAH, the IC50 was greater than 100 µM.

Consider `CCCCCCCC/C=C\CCCCCCCC(=O)NCc1ccccc1` [Compound 3, N-Benzyloctadec-9Z-enamide], for which, in the data set with Human FAAH, the IC50 is 16.7 µM.

For `CCCCC/C=C\C/C=C\CCCCCCCC(=O)NCc1ccccc1` [Compound 4, N-Benzyloctadeca-9Z,12Z-dienamide], in data set [1], the “time at which concentration peaked in the blood” value is on record as no more than 3 h. In addition, the “paw withdrawal thresholds (pain relief) relative to vehicle control” value in data set [2] (100 mg/kg) is on record as “significantly increased; also recorded: efficacious”. The “binding to the CB1 receptor” value in the data set on CB1 receptor is “selectively bind”. Also, in the data set on Human FAAH, the IC50 was 10.8 µM.

Consider `CC/C=C\C/C=C\C/C=C\CCCCCCCC(=O)NCc1ccccc1` [Compound 5, N-Benzyloctadeca-9Z,12Z,15Z-trienamide], for which the “paw withdrawal thresholds (pain relief) relative to vehicle control” value in data set [2] is “not significant”. In addition, the IC50 with Human FAAH is 41.8 µM.

As to `CCCCCCCC/C=C\CCCCCCCC(=O)NCc1cccc(OC)c1` [Compound 10, N-(3-Methoxybenzyl)octadec-9Z-enamide], in the data set with Human FAAH, the IC50 was 11 µM.

As for `CCCCC/C=C\C/C=C\CCCCCCCC(=O)NCc1cccc(OC)c1` [Compound 11, N-(3-Methoxybenzyl)octadeca-9Z,12Z-dienamide], the IC50 in the data set on Human FAAH was 10.3 µM.

Regarding `CC/C=C\C/C=C\C/C=C\CCCCCCCC(=O)NCc1cccc(OC)c1` [Compound 12, N-(3-Methoxybenzyl)octadeca-9Z,12Z,15Z-trienamide], the IC50 with Human FAAH was 13.7 µM.

`CCCCC/C=C\C/C=C\CCCCCCCC(=O)NCCc1ccccc1` [Compound 18, N-Phenethyloctadeca-9Z,12Z-dienamide]: the IC50 at recombinant human sEH stood at 0.028 µM.
